Drawing on the RNAGym collection of RNA variant scans (doi:10.1126/science.aae0568), this text covers yeast fitness for 167 variants.

This sample holds only a part of the variants without activity. Some results are limits rather than exact numbers.

To fix the notation:
B1: tRNA (parent)
chain: GUUCCGUUGGCGUAAUGGUAACGCGUCUCCCUCCUAAGGAGAAGACUGCGGGUUCGAGUCCCGUACGGAACG

The variants in this series derive from B1. Nature of the series: yeast fitness relative to wild type (ratio to wild type); higher = fitter; tRNA-Arg(CCU), competitive growth, 37 C, YPD. In outline:
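The tRNA-Arg(CCU) gene variants were made by chemical synthesis with a 3% per-site mutation rate at 69 sites and inserted at the native genomic locus of Saccharomyces cerevisiae. After pooling, the strains were competed in YPD at 37°C for 24 hours in six parallel replicates. Gene amplicons from the start population and each end population were read by 100-nucleotide paired-end sequencing, and Darwinian fitness relative to wild type was taken from genotype frequency changes. Genotypes needed ≥ 100 starting reads, and estimates < 0.5 were set to 0.5.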
In the case of A37U C66A, the yeast fitness came out at 0.528.

For A37U G58A, the yeast fitness is 0.767.

As to G38C G39C C46U A69U, the yeast fitness was at most 0.5.

Consider G38C A43U A45G, for which the yeast fitness was at most 0.5.

With A37U G63A, the yeast fitness is 0.642.

On to G39C C46A C60G, for which the yeast fitness is at most 0.5.

For A40C C55A, the yeast fitness came out at 0.556.

Turning to A40C G52C G67A, the yeast fitness was 0.55.

Take G39A G48A A57U: the yeast fitness was at most 0.5.

For the variant A40C U64C, the yeast fitness was 0.912.

Take G38C C61G C66U A69U: the yeast fitness is at most 0.5.

Take A40C A57G C61U: the yeast fitness was determined as 0.573.

Consider A40C A57G C61G, for which the yeast fitness is at most 0.5.

For G38C C62U A65G, the yeast fitness was found to be 0.502.

As for G38C C60U G63C A65G, the yeast fitness is at most 0.5.

G38C U54C: the yeast fitness came out at 0.82.

Regarding A40C, the yeast fitness came out at 1.

Turning to A40G, the yeast fitness amounted to 1.01.

A37U U64A: the yeast fitness was 0.642.

Take G39C A43G G44C A45U C49G G67C: the yeast fitness came out at 0.558.

For the variant G38A G58A, the yeast fitness is 1.06.

For the variant G39A A45C A69C, the yeast fitness was 0.804.

Turning to A40C C60A C66U, the yeast fitness was at most 0.5.

For the variant A40G A45C C60A, the yeast fitness was at most 0.5.

In the case of A40C G68U, the yeast fitness is 0.788.

For A40C G68C, the yeast fitness was found to be 0.641.

As to G38A U54C A65U, the yeast fitness was determined as 0.581.

Take G38C C46A C62G C66U: the yeast fitness is at most 0.5.

For G39A C66U, the yeast fitness was 0.797.

As to A40G U54C G68C, the yeast fitness is at most 0.5.

Regarding G39U A43G, the yeast fitness came to 0.811.

Turning to A37U C49U C61G, the yeast fitness was at most 0.5.

As for A40C G48C, the yeast fitness was 0.684.

In the case of G38C G50A G52A C55U, the yeast fitness is at most 0.5.

G38C G41C A42G A65G: the yeast fitness amounted to 0.503.

Take A37U C49U G58A: the yeast fitness was determined as 0.57.

With A40C G50A, the yeast fitness turned out to be 0.619.

Consider A37U C55U C61G A65U, for which the yeast fitness was at most 0.5.

Consider A37U C55G G68C, for which the yeast fitness was at most 0.5.

With A40G G48C C61G A65U, the yeast fitness was at most 0.5.

As for G39C C49A, the yeast fitness amounted to 0.664.

As for G39A A43C, the yeast fitness is 0.796.

Regarding A40G C61U A65U, the yeast fitness is at most 0.5.

Take A40G G44A A70G: the yeast fitness was determined as 0.567.

In the case of A37U G44A A65U, the yeast fitness is at most 0.5.

For A37U A65C C66G, the yeast fitness is at most 0.5.

Consider G38C A69U A70U, for which the yeast fitness is at most 0.5.

Regarding G39C U53C, the yeast fitness was 0.747.

For A37G U59A, the yeast fitness came out at 0.663.

For A37U U53G G56A A70C, the yeast fitness is at most 0.5.

In the case of G39A U53A C62G C66U, the yeast fitness is at most 0.5.

Regarding A40C A42G U47C C55A, the yeast fitness was 0.587.

Regarding G38A A57U, the yeast fitness was 0.772.

Take G38C G48C: the yeast fitness stood at 0.722.

Regarding A37U G38A, the yeast fitness came out at 0.631.

G39C C55A: the yeast fitness stood at 0.643.

Consider G38C C60U C66G, for which the yeast fitness is at most 0.5.

Turning to G39A A45C, the yeast fitness amounted to 1.03.

For the variant G39C A42U C60G C62U G67C, the yeast fitness was at most 0.5.

On to A40G C62U A65C C66A, for which the yeast fitness was at most 0.5.

On to G39C A43U A69U, for which the yeast fitness is 0.736.

For the variant A40G G56C, the yeast fitness amounted to 0.725.

As for G39C G52A, the yeast fitness was found to be 0.76.

With A40C A42U A43C G48A, the yeast fitness was 0.55.

For the variant G39A C49U, the yeast fitness turned out to be 0.842.

Consider A37U G63C A69C, for which the yeast fitness is at most 0.5.

G38C A40C G51C C62U A69U: the yeast fitness is at most 0.5.

As for A37U A40C G51A, the yeast fitness came to 0.687.

G38C A57G: the yeast fitness turned out to be 0.617.

Take A37U G67A: the yeast fitness was determined as 0.724.

Turning to G39A G52A, the yeast fitness stood at 0.759.

Consider A40G G44C U53C C55A A65U, for which the yeast fitness was at most 0.5.

Take G39C G51C: the yeast fitness worked out at 0.568.

As to G38A A42C U54C C62G A65C C66A, the yeast fitness was at most 0.5.

As to G38A A43C A65C, the yeast fitness was at most 0.5.

In the case of G38C G50C, the yeast fitness was determined as 0.562.

Regarding G39A C46A C60G C61U, the yeast fitness was found to be 0.512.

In the case of A37U A45U U47C C62G, the yeast fitness was at most 0.5.

Take G38A A40G C49U C66A: the yeast fitness is at most 0.5.

As to G38C A43G C60U C62U A70C, the yeast fitness was at most 0.5.

Turning to G38C U64C, the yeast fitness was determined as 0.803.

In the case of G38C G56U, the yeast fitness amounted to 0.633.

Consider G39A G58C A69U, for which the yeast fitness stood at 0.773.

As for A37U C49A A65U, the yeast fitness was at most 0.5.

On to A40G A43G C55U, for which the yeast fitness was determined as 0.565.

Consider G38A A40U G50C C60G A70G, for which the yeast fitness was determined as 0.526.

For A37G G63C A65U, the yeast fitness is at most 0.5.

On to A40C G51A C61U A69C, for which the yeast fitness was 0.618.

Turning to A40C U47C, the yeast fitness is 0.904.

As to G39C A42G, the yeast fitness turned out to be 0.653.

Consider G38A A43U G56A, for which the yeast fitness is 0.596.

Regarding A37U U54A, the yeast fitness is at most 0.5.

As to A37G G58C, the yeast fitness turned out to be 0.719.

Consider G38C A45G, for which the yeast fitness is 0.641.

With G38C A70C, the yeast fitness worked out at 0.738.

Regarding A37G U53C A57C, the yeast fitness was at most 0.5.

On to G38A C62U A70U, for which the yeast fitness worked out at 0.577.

Consider A40C G48C A69C, for which the yeast fitness amounted to 0.57.

In the case of G39C C49G G50C, the yeast fitness is at most 0.5.

Consider G38A G56A, for which the yeast fitness is 1.02.

In the case of A40C C46U A65G G68C, the yeast fitness came to 0.59.

As to G39C C66U, the yeast fitness came to 0.633.

In the case of A40C A70U, the yeast fitness amounted to 0.797.

For the variant G39C U47C A57C C61A U64C, the yeast fitness is at most 0.5.

With G38A A69C, the yeast fitness was 0.847.

Consider A40C C49U A69C, for which the yeast fitness turned out to be 0.592.

As for G38C U59C, the yeast fitness is 0.711.

In the case of G39C G58A, the yeast fitness was 0.876.

Regarding A37U A65C, the yeast fitness is 0.739.

G38C U64A G68A: the yeast fitness was at most 0.5.

In the case of G39A G63A, the yeast fitness came to 0.945.

On to A37U A45U C62G, for which the yeast fitness is at most 0.5.

Consider G39C G56C, for which the yeast fitness is 0.553.

In the case of G38A G58C A70U, the yeast fitness was 0.748.

With A37G G67A, the yeast fitness amounted to 0.819.

Turning to A40C G48C U59C, the yeast fitness is at most 0.5.

For the variant A37G G58C A69C, the yeast fitness was found to be 0.623.

For G38C A40U U54C, the yeast fitness is at most 0.5.

As for G38A U54A, the yeast fitness turned out to be 0.628.

On to G38A G58C C66U, for which the yeast fitness is 0.588.

With G39A G50A C66U, the yeast fitness is at most 0.5.

Consider A40G G44C, for which the yeast fitness came to 0.676.

As to A37U A70U, the yeast fitness came to 0.655.

Consider A40C U54A C62U, for which the yeast fitness is at most 0.5.

As to A40C U47A A69G, the yeast fitness is 0.54.

In the case of G39C U59A C60G, the yeast fitness was found to be 0.541.

Consider A40G G51C A57U, for which the yeast fitness is at most 0.5.

Regarding G39A U54C, the yeast fitness came to 0.945.

Take A37G U47A C55A G58C: the yeast fitness is at most 0.5.

For the variant G39C C62U, the yeast fitness amounted to 0.776.

As for A40G A70C, the yeast fitness worked out at 0.946.

On to G38A A42C U54C A69C, for which the yeast fitness is at most 0.5.

For A37U A42G A45U G67C, the yeast fitness was at most 0.5.

Regarding G39A G51A U53A G63C, the yeast fitness was at most 0.5.

Take G38C A43G C62G: the yeast fitness is at most 0.5.

For G39A A42U, the yeast fitness amounted to 0.767.

In the case of G39C C46U, the yeast fitness came out at 0.98.

As for A40C C55A C66A, the yeast fitness is 0.578.

As to G38U A65G, the yeast fitness stood at 0.802.

As for G39C A57U, the yeast fitness was found to be 0.682.

For the variant G39C A57G, the yeast fitness worked out at 0.705.

Consider A37U C61G, for which the yeast fitness was found to be 0.529.

As for G39A G67A, the yeast fitness came out at 0.769.

With G39A A65U, the yeast fitness was determined as 0.791.

As for A40G U64C, the yeast fitness was determined as 0.972.

As for A40C G67A, the yeast fitness worked out at 0.846.

Take G39A U47A C49U U54A: the yeast fitness is at most 0.5.

On to G38U G48A A70U, for which the yeast fitness amounted to 0.652.

With A40G G52C C66G, the yeast fitness is at most 0.5.

In the case of G38C G48C G63C, the yeast fitness was determined as 0.574.

With A40C C49G, the yeast fitness is 0.804.

Regarding G39U A45C, the yeast fitness was 0.851.

On to G38A U47C, for which the yeast fitness was 0.837.

Take G39C G48C A69C: the yeast fitness was found to be 0.57.

Consider A40C G58A, for which the yeast fitness is 0.962.

As to A40G G63A G67A, the yeast fitness is at most 0.5.

On to A40G G68U, for which the yeast fitness was determined as 0.857.

For the variant G39A G44A G50A G63C, the yeast fitness is at most 0.5.

Regarding A40C G41C C49A G68C, the yeast fitness is at most 0.5.

Regarding A40G C49U, the yeast fitness was found to be 0.883.

Take A37U U59C: the yeast fitness was 0.721.

For G38U, the yeast fitness worked out at 1.01.

On to G38A, for which the yeast fitness was 1.02.

As for G38C, the yeast fitness turned out to be 0.806.

For G39C G48C G63C C66G, the yeast fitness is at most 0.5.

For A37G U53C G67A, the yeast fitness was at most 0.5.

Turning to A37U A57C U64G, the yeast fitness was at most 0.5.
